In ChEMBL document CHEMBL1156224, “Design, synthesis, and antibiofilm activity of 2-arylimino-3-aryl-thiazolidine-4-ones” (2010) one finds MIC, Activity and MBC data, which are given here for 25 compounds.

Values after ≈ are worked out from the molar mass of the structure shown.

The term MIC denotes the lowest concentration that inhibits growth of the organism. A high value points to a less susceptible organism. As usually defined, the MBC is the smallest concentration meeting the test's criterion for killing.

What all share (assay type): functional
The test system of experiment [1] is Staphylococcus epidermidis. As to the kind of experiment: Antibacterial activity against Staphylococcus epidermidis RP62A by broth microdilution method. An outline of the steps:
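MIC against S. epidermidis RP62A by CLSI broth microdilution run in tubes (tube-dilution).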
On the technique in general: Dilution methods test growth across graded concentrations, often in twofold steps.

For experiment [2], the system named is Staphylococcus epidermidis. The experiment in a line: Antibacterial activity against Staphylococcus epidermidis RP62A 6 hrs biofilm after 16 hrs by microtiter plate method. An outline of the steps:
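S. epidermidis RP62A overnight culture diluted 1:10 in TSB (OD600 0.6–0.8), then 1:200 in MH; inoculated into 96-well polystyrene wells, 37 °C for 6 h to form young biofilm. Wells washed four times with sterile PBS, fresh TSB with compound at various concentrations added, further 37 °C for 16 h.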

Experiment [3] has as its system Staphylococcus epidermidis. The experiment in a line: Antibacterial activity against Staphylococcus epidermidis RP62A assessed as colony number after 24 hrs microdilution agar plate method. An outline of the steps: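 MBC: 100 μl from each tube without visible growth in the MIC assay subcultured onto compound-free Mueller-Hinton agar, 37 °C for 24 h. Endpoint is the lowest concentration giving subcultures with no more than five colonies per plate.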

On to `CCc1ccccc1/N=C1\S/C(=C\c2ccc(OCC(=O)O)c(OC)c2)C(=O)N1c1ccccc1CC`, for which the MIC in experiment [1] was 50 µM (≈ 25.8 µg/mL). The same compound returned an Activity in experiment [2] of 100 µM. The MBC in experiment [3] turned out to be 100 µM.

`CCc1ccccc1/N=C1\S/C(=C\c2cccc(OCC(=O)O)c2)C(=O)N1c1ccccc1CC`: inhibition of growth in experiment [1] (MIC) required 50 µM (≈ 24.3 µg/mL). In experiment [2], this compound came in with an Activity of 100 µM. In addition, the MBC in experiment [3] was 100 µM.

In experiment [1], `COC(=O)COc1ccc(/C=C2\S/C(=N\c3ccccc3C)N(c3ccccc3C)C2=O)cc1OC` had an MIC of more than 200 µM. In experiment [2], this compound gave an Activity of more than 200 µM. Further, in experiment [3], the MBC is more than 200 µM.

Regarding `Cc1ccccc1/N=C1\S/C(=C\c2ccc(-c3cccc(C(=O)O)c3)o2)C(=O)N1c1ccccc1C`, the MIC in experiment [1] stood at 12.5 µM (≈ 6.18 µg/mL). Moreover, the Activity in experiment [2] stood at 25 µM. The MBC in experiment [3] was 25 µM.

In experiment [1], `COC(=O)c1cccc(-c2ccc(/C=C3\S/C(=N\c4ccc(OC)cc4)N(c4ccc(OC)cc4)C3=O)o2)c1` returned an MIC of more than 200 µM. This compound returned an Activity in experiment [2] of more than 200 µM. Also, the MBC in experiment [3] was more than 200 µM.

`CCc1ccccc1/N=C1\S/C(=C\c2ccc(OCC(=O)O)cc2)C(=O)N1c1ccccc1CC` came in with an MIC in experiment [1] of 50 µM (≈ 24.3 µg/mL). This compound had an Activity in experiment [2] of 100 µM. Also, in experiment [3], the MBC turned out to be 100 µM.

On to `COC(=O)c1cccc(-c2ccc(/C=C3\S/C(=N\c4ccc(C)cc4)N(c4ccc(C)cc4)C3=O)o2)c1`, for which the MIC in experiment [1] was more than 200 µM. Moreover, in experiment [2], the Activity is more than 200 µM. Besides, the MBC in experiment [3] is more than 200 µM.

In experiment [1], `COc1cc(/C=C2\S/C(=N\c3ccccc3C)N(c3ccccc3C)C2=O)ccc1OCC(=O)O` came in with an MIC of more than 200 µM. Also, the Activity in experiment [2] is more than 200 µM. Besides, the MBC in experiment [3] is more than 200 µM.

On to `COc1ccc(/N=C2\S/C(=C\c3ccc(-c4cccc(C(=O)O)c4)o3)C(=O)N2c2ccc(OC)cc2)cc1`, for which the MIC in experiment [1] came out at 6.25 µM (≈ 3.29 µg/mL). In addition, the Activity in experiment [2] turned out to be 6.25 µM. The MBC in experiment [3] is 25 µM.

For the compound `CCc1ccccc1/N=C1\S/C(=C\c2ccc(O)cc2)C(=O)N1c1ccccc1CC`, the minimum inhibitory concentration (MIC) in experiment [1] was more than 200 µM. The same compound returned an Activity in experiment [2] of more than 200 µM. For the same compound, in experiment [3], the MBC was more than 200 µM.

For the compound `CCc1ccccc1/N=C1\S/C(=C\c2ccc(OCC(=O)OC)cc2)C(=O)N1c1ccccc1CC`, the MIC in experiment [1] is more than 200 µM. In experiment [2], the Activity is more than 200 µM. In addition, in experiment [3], the MBC was more than 200 µM.

In experiment [1], `CCc1ccccc1/N=C1\S/C(=C\c2cccc(OCC(=O)OC)c2)C(=O)N1c1ccccc1CC` returned an MIC of more than 200 µM. The Activity in experiment [2] was more than 200 µM. Also, the MBC in experiment [3] is more than 200 µM.

`COC(=O)COc1ccc(/C=C2\S/C(=N\c3ccccc3C)N(c3ccccc3C)C2=O)cc1` returned an MIC in experiment [1] of more than 200 µM. In experiment [2], this compound came in with an Activity of more than 200 µM. For the same compound, the MBC in experiment [3] was more than 200 µM.

Consider `CCc1ccccc1/N=C1\S/C(=C\c2ccc(-c3cccc(C(=O)O)c3)o2)C(=O)N1c1ccccc1CC`, for which the lowest concentration to inhibit growth in experiment [1] (MIC) was 12.5 µM (≈ 6.53 µg/mL). Also, in experiment [2], the Activity was 25 µM. For the same compound, the MBC in experiment [3] is 25 µM.

Consider `COc1cc(/C=C2\S/C(=N\c3ccccc3C)N(c3ccccc3C)C2=O)ccc1O`, for which the MIC in experiment [1] is more than 200 µM. Moreover, the Activity in experiment [2] is more than 200 µM. Further, in experiment [3], the MBC is more than 200 µM.

On to `CCc1ccccc1/N=C1\S/C(=C\c2cccc(O)c2)C(=O)N1c1ccccc1CC`, for which the minimum inhibitory concentration (MIC) in experiment [1] is more than 200 µM. Besides, the Activity in experiment [2] is more than 200 µM. Also, the MBC in experiment [3] is more than 200 µM.

On to `COc1cc(/C=C2\S/C(=N\c3ccccc3)N(c3ccccc3)C2=O)ccc1O`, for which, in experiment [1], the MIC was more than 200 µM. The Activity in experiment [2] is more than 200 µM. Moreover, in experiment [3], the MBC was more than 200 µM.

In the case of `COC(=O)COc1ccc(/C=C2\S/C(=N\c3ccccc3)N(c3ccccc3)C2=O)cc1OC`, the MIC in experiment [1] is more than 200 µM. In experiment [2], this compound returned an Activity of more than 200 µM. For the same compound, the MBC in experiment [3] is more than 200 µM.

For the compound `COC(=O)c1cccc(-c2ccc(/C=C3\S/C(=N\c4ccccc4C)N(c4ccccc4C)C3=O)o2)c1`, the MIC in experiment [1] was more than 200 µM. The same compound returned an Activity in experiment [2] of more than 200 µM. Also, in experiment [3], the MBC is more than 200 µM.

The compound `Cc1ccccc1/N=C1\S/C(=C\c2ccc(O)cc2)C(=O)N1c1ccccc1C` showed an MIC in experiment [1] of more than 200 µM. In experiment [2], this compound had an Activity of more than 200 µM. Moreover, the MBC in experiment [3] was more than 200 µM.

In turn, `COc1cc(/C=C2\S/C(=N\c3ccccc3)N(c3ccccc3)C2=O)ccc1OCC(=O)O` displayed an MIC in experiment [1] of more than 200 µM. This compound also yielded an Activity in experiment [2] of more than 200 µM. The MBC in experiment [3] was more than 200 µM.

With `CCc1ccccc1/N=C1\S/C(=C\c2ccc(-c3cccc(C(=O)OC)c3)o2)C(=O)N1c1ccccc1CC`, the MIC in experiment [1] is more than 200 µM. In experiment [2], this compound had an Activity of more than 200 µM. Further, in experiment [3], the MBC is more than 200 µM.

On to `Cc1ccccc1/N=C1\S/C(=C\c2ccc(OCC(=O)O)cc2)C(=O)N1c1ccccc1C`, for which, in experiment [1], the MIC is more than 200 µM. The compound also yielded an Activity in experiment [2] of more than 200 µM. The MBC in experiment [3] is more than 200 µM.

`Cc1ccc(/N=C2\S/C(=C\c3ccc(-c4cccc(C(=O)O)c4)o3)C(=O)N2c2ccc(C)cc2)cc1`: the lowest concentration to inhibit growth in experiment [1] (MIC) was 6.25 µM (≈ 3.09 µg/mL). The compound further showed an Activity in experiment [2] of 12.5 µM. Besides, in experiment [3], the MBC was 25 µM.

In the case of `CN(C)c1ccc(/C=C2\S/C(=N\c3ccccc3)N(c3ccccc3)C2=O)cc1`, the MIC in experiment [1] was more than 200 µM. The Activity in experiment [2] is more than 200 µM. Further, the MBC in experiment [3] is more than 200 µM.
